We go through eleven compounds from ChEMBL document CHEMBL1121899, “Biological activities of photoaffinity labeling analogues of kinins and their irreversible effects on kinin receptors” (1981).

What all share (type): functional
The species entered for assay [1] is Oryctolagus cuniculus. The assay is described as follows: The compound was tested in vitro on rabbit aorta for residual response in presence of ultraviolet light. The procedure, abridged:
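Aorta strips in cycloheximide were challenged twice with [des-Arg⁹]BK and checked with 3 µM noradrenaline and 0.2 µM [Sar¹]angiotensin II. They were then incubated with 100 µM (4'-amino)Phe plus the photolabel and irradiated 10 min around 365 nm (18 mW/cm²). This was done once or twice. Residual [des-Arg⁹]BK response at 60 min was expressed as percent of reference tissues.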

The target in assay [2] is T1, B1 bradykinin receptor (Homo sapiens) (UniProt P46663).
T1 sequence (whole entry): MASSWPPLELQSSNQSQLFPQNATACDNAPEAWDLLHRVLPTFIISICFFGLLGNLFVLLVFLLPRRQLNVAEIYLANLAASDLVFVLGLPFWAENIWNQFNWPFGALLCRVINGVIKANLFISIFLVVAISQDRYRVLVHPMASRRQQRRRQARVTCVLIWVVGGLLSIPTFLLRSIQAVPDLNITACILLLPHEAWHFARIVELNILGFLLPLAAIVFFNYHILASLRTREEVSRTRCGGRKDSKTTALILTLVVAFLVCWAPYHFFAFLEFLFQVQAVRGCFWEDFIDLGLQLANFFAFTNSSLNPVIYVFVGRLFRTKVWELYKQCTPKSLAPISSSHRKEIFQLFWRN
In words: Intrinsic activity was determined. To be noted: Oryctolagus cuniculus.

The species named for assay [3] is Oryctolagus cuniculus. The assay is described as follows: In vitro 50 % Maximal response in rabbit aorta expressing B1 receptor. The note with it: read-out: ED50 (the source's name).
Assay [4] concerns the target T2, B2 bradykinin receptor (Homo sapiens) (UniProt P30411).
T2 sequence (whole entry): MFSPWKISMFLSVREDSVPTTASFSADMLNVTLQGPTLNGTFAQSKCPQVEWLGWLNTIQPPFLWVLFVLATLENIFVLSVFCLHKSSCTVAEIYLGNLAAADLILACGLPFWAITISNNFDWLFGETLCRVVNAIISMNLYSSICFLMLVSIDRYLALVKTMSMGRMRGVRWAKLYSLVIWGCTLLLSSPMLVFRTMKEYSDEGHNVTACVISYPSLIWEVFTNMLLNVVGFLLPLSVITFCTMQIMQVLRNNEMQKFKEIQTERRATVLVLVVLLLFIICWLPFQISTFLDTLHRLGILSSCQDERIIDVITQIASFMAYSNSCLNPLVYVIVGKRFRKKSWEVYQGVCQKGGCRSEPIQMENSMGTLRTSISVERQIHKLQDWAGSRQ
In words: In vitro 50 % Maximal response in jugular vein expressing B2 receptor. To be noted: Oryctolagus cuniculus. The procedure, abridged: (§1)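 Isolated rabbit jugular vein strips were equilibrated about 2 h with protease inhibitor SQ 14225 (100 ng/mL) under incandescent light, with no UV. pD₂ was taken as −log of the half-maximal concentration. Relative affinity is given as percent of BK. Specificity was checked by desensitization with BK or an analogue. Antagonists were given as pA₂ from the ID₅₀ that reduces a double agonist dose to a single-dose response.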

In assay [5] the target is T2, B2 bradykinin receptor (Homo sapiens). The assay is described as follows: Percent agonistic activity in rabbit jugular vein expressing B2 receptor relative to bradykinin. The note with it: Oryctolagus cuniculus. The procedure, abridged: as §1

Where a SMILES comes first, the peptide text is derived from it.

As to `NC(N)=NCCC[C@H](N)C(=O)N1CCC[C@H]1C(=O)N1CCC[C@H]1C(=O)NCC(=O)N[C@@H](Cc1ccccc1)C(=O)N[C@@H](CO)C(=O)N1CCC[C@H]1C(=O)N[C@@H](Cc1ccccc1)C(=O)O`, in the assay listed under Oryctolagus cuniculus [1], the Response came to 85%. This compound also came in with an Alpha E in assay [2] of 1. Moreover, in the assay filed under Oryctolagus cuniculus [3], the EC50 is 68 nM.

Turning to `NC(N)=NCCC[C@H](N)C(=O)N1CCC[C@H]1C(=O)N1CCC[C@H]1C(=O)NCC(=O)N[C@@H](Cc1ccc(N)cc1)C(=O)N[C@@H](CO)C(=O)N1CCC[C@H]1C(=O)N[C@@H](Cc1ccccc1)C(=O)O`, the Alpha E in assay [2] stood at 1. In the assay listed under Oryctolagus cuniculus [3], the EC50 was 5460 nM.

Regarding `NC(N)=NCCC[C@H](N)C(=O)N1CCC[C@H]1C(=O)N1CCC[C@H]1C(=O)NCC(=O)N[C@@H](Cc1ccccc1)C(=O)N[C@@H](CO)C(=O)N1CCC[C@H]1C(=O)N[C@@H](Cc1ccc(N)cc1)C(=O)O`, the Alpha E in assay [2] was 1. For the same compound, the EC50 in the assay listed under Oryctolagus cuniculus [3] stood at 4650 nM.

Take `N#[N+]c1ccc(C[C@H](NC(=O)CNC(=O)[C@@H]2CCCN2C(=O)[C@@H]2CCCN2C(=O)[C@@H](N)CCCN=C(N)N)C(=O)N[C@@H](CO)C(=O)N2CCC[C@H]2C(=O)N[C@@H](Cc2ccccc2)C(=O)O)cc1`: the Alpha E in assay [2] was 1. In addition, in the assay filed under Oryctolagus cuniculus [3], the EC50 amounted to 3750 nM.

Consider `[N-]=[N+]=Nc1ccc(C[C@H](NC(=O)CNC(=O)[C@@H]2CCCN2C(=O)[C@@H]2CCCN2C(=O)[C@@H](N)CCCN=C(N)N)C(=O)N[C@@H](CO)C(=O)N2CCC[C@H]2C(=O)N[C@@H](Cc2ccccc2)C(=O)O)cc1`, for which the Response in the assay listed under Oryctolagus cuniculus [1] was determined as 90%. In assay [2], this compound registered an Alpha E of 1. In addition, the EC50 in the assay listed under Oryctolagus cuniculus [3] was 461 nM.

With `NC(N)=NCCC[C@H](N)C(=O)N1CCC[C@H]1C(=O)N1CCC[C@H]1C(=O)NCC(=O)N[C@@H](Cc1ccc([N+](=O)[O-])cc1)C(=O)N[C@@H](CO)C(=O)N1CCC[C@H]1C(=O)N[C@@H](Cc1ccccc1)C(=O)O`, in the assay listed under Oryctolagus cuniculus [1], the Response worked out at 92%. The Alpha E in assay [2] is 1. Besides, the EC50 in the assay filed under Oryctolagus cuniculus [3] turned out to be 437 nM.

In turn, `NC(N)=NCCC[C@H](NC(=O)[C@H](Cc1cc(I)c(N)c(I)c1)NC(=O)[C@@H]1CCCN1C(=O)[C@H](CO)NC(=O)[C@H](Cc1ccccc1)NC(=O)CNC(=O)[C@@H]1CCCN1C(=O)[C@@H]1CCCN1C(=O)[C@@H](N)CCCN=C(N)N)C(=O)O` (HELM PEPTIDE1{R.P.P.G.F.S.P.[Nc1c(I)cc(C[C@H](N[*:1])C(=O)[*:2])cc1I].R}$$$$V2.0) displayed an ED50 in assay [4] greater than 100000 nM. The Relative affinity in assay [5] was less than 0.01%.

On to `NC(N)=NCCC[C@H](NC(=O)[C@H](Cc1ccc(N)cc1)NC(=O)[C@@H]1CCCN1C(=O)[C@H](CO)NC(=O)[C@H](Cc1ccccc1)NC(=O)CNC(=O)[C@@H]1CCCN1C(=O)[C@@H]1CCCN1C(=O)[C@@H](N)CCCN=C(N)N)C(=O)O` (HELM PEPTIDE1{R.P.P.G.F.S.P.[Nc1ccc(C[C@H](N[*:1])C(=O)[*:2])cc1].R}$$$$V2.0), for which the Alpha E in assay [2] was 1. Besides, the ED50 in assay [4] was 19.5 nM. Moreover, the Relative affinity in assay [5] came out at 9%.

`N=C(N)NCCC[C@H](NC(=O)[C@H](Cc1ccccc1)NC(=O)[C@@H]1CCCN1C(=O)[C@H](CO)NC(=O)[C@H](Cc1cc(I)c(N)c(I)c1)NC(=O)CNC(=O)[C@@H]1CCCN1C(=O)[C@@H]1CCCN1C(=O)[C@@H](N)CCCNC(=N)N)C(=O)O` (HELM PEPTIDE1{R.P.P.G.[Nc1c(I)cc(C[C@H](N[*:1])C(=O)[*:2])cc1I].S.P.F.R}$$$$V2.0) returned an ED50 in assay [4] greater than 100000 nM. The compound also yielded a Relative affinity in assay [5] of less than 0.01%.

With `NC(N)=NCCC[C@H](NC(=O)[C@H](Cc1ccccc1)NC(=O)[C@@H]1CCCN1C(=O)[C@H](CO)NC(=O)[C@H](Cc1ccc(N)cc1)NC(=O)CNC(=O)[C@@H]1CCCN1C(=O)[C@@H]1CCCN1C(=O)[C@@H](N)CCCN=C(N)N)C(=O)O` (HELM PEPTIDE1{R.P.P.G.[Nc1ccc(C[C@H](N[*:1])C(=O)[*:2])cc1].S.P.F.R}$$$$V2.0), in assay [2], the Alpha E is 1. In assay [4], the ED50 amounted to 57 nM. The compound also gave a Relative affinity in assay [5] of 3%.

In the case of H-RPPGYSPF-OH, in assay [2], the Alpha E turned out to be 1. In the assay filed under Oryctolagus cuniculus [3], the EC50 was 869 nM.
